Source: ChEMBL document CHEMBL4406845, “Synthesis of benzotriazoles derivatives and their dual potential as α-amylase and α-glucosidase inhibitors in vitro: Structure-activity relationship, molecular docking, and kinetic studies” (Eur J Med Chem, 2019)

How the values were obtained:
Alpha amylase = biological target: T1, Alpha amylase (Homo sapiens, UniProt P0DUB6); assay: Inhibition of alpha-amylase (unknown origin) using starch as substrate preincubated for 10 mins followed by substrate addition and measured after 10 mins by dinitrosalicylic acid reagent based assay
T1 sequence (P0DUB6 whole entry): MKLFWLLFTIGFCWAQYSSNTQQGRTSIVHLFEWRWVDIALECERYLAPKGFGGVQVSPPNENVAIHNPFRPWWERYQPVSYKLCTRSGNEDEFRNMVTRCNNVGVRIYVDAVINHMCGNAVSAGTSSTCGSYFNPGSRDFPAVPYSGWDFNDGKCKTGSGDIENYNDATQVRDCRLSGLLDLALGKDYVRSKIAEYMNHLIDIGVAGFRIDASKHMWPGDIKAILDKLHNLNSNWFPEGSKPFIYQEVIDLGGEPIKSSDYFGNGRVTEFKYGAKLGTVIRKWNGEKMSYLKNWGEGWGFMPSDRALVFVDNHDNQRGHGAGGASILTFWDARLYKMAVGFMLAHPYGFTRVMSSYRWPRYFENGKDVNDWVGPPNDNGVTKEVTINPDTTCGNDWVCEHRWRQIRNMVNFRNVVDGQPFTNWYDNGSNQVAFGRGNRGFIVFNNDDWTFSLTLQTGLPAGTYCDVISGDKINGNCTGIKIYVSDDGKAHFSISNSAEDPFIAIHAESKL

Alpha glucosidase = Alpha glucosidase (Homo sapiens, UniProt O43451+P10253+P14410+Q2M2H8); assay: Inhibition of alpha-glucosidase (unknown origin); assay type: protein assay
[1] = tested on: COc1ccc(C(=O)Cn2nnc3cc(C)c(C)cc32)cc1; assay: (§1) Competitive inhibition of alpha-amylase (unknown origin) assessed as substrate Vmax using p-nitrophenyl-R-D-maltoside as substrate incubated for 30 mins by ELISA-based Lineweaver-burk plot analysis; settings: Homo sapiens
Procedure, shortened: (§2)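 Kinetics: inhibitor at 0.0625, 0.125, 0.3 and 0.4 mM crossed with p-nitrophenyl-R-D-maltoside at 0.1, 0.2, 0.4, 0.8 and 1.0 mM. Enzyme dissolved in deionized water, 0.2 mg/mL per well. PIPES buffer, pH 7.0, 30 min at 25 °C. Absorbance read on a plate reader. Vmax, Km, AICc and R² obtained by enzyme-kinetic graph fitting.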

[2] = tested on: COc1ccc(C(=O)n2nnc3ccccc32)cc1; assay: as §1; settings: Homo sapiens; procedure, shortened: as §2
[3] = tested on: Cc1cc2nnn(CC(=O)c3ccc(Cl)c(Cl)c3)c2cc1C; assay: as §1; settings: Homo sapiens; procedure, shortened: as §2
[4] = tested on: Cc1cc2nnn(CC(=O)c3ccc(Cl)cc3)c2cc1C; assay: as §1; settings: Homo sapiens; procedure, shortened: as §2
[5] = tested on: O=C(Cn1nnc2ccccc21)c1ccc(Cl)cc1; assay: as §1; settings: Homo sapiens; procedure, shortened: as §2
[6] = tested on: O=C(Cn1nnc2ccccc21)c1cccc(Br)c1; assay: as §1; settings: Homo sapiens; procedure, shortened: as §2
[7] = tested on: O=C(c1ccc(F)cc1)n1nnc2ccccc21; assay: as §1; settings: Homo sapiens; procedure, shortened: as §2
[8] = tested on: O=C(c1ccc([N+](=O)[O-])cc1)n1nnc2ccccc21; assay: as §1; settings: Homo sapiens; procedure, shortened: as §2
[9] = tested on: O=C(c1cccc(Cl)c1)n1nnc2cc(Cl)c(Cl)cc21; assay: as §1; settings: Homo sapiens; procedure, shortened: as §2
[10] = tested on: COc1ccc(C(=O)Cn2nnc3cc(C)c(C)cc32)cc1; assay: (§3) Competitive inhibition of alpha-amylase (unknown origin) assessed as substrate Km using p-nitrophenyl-R-D-maltoside as substrate incubated for 30 mins by ELISA-based Lineweaver-burk plot analysis; settings: Homo sapiens; procedure, shortened: as §2
[11] = tested on: COc1ccc(C(=O)n2nnc3ccccc32)cc1; assay: as §3; settings: Homo sapiens; procedure, shortened: as §2
[12] = tested on: Cc1cc2nnn(CC(=O)c3ccc(Cl)c(Cl)c3)c2cc1C; assay: as §3; settings: Homo sapiens; procedure, shortened: as §2
[13] = tested on: Cc1cc2nnn(CC(=O)c3ccc(Cl)cc3)c2cc1C; assay: as §3; settings: Homo sapiens; procedure, shortened: as §2
[14] = tested on: O=C(Cn1nnc2ccccc21)c1ccc(Cl)cc1; assay: as §3; settings: Homo sapiens; procedure, shortened: as §2
[15] = tested on: O=C(Cn1nnc2ccccc21)c1cccc(Br)c1; assay: as §3; settings: Homo sapiens; procedure, shortened: as §2
[16] = tested on: O=C(c1ccc(F)cc1)n1nnc2ccccc21; assay: as §3; settings: Homo sapiens; procedure, shortened: as §2
[17] = tested on: O=C(c1ccc([N+](=O)[O-])cc1)n1nnc2ccccc21; assay: as §3; settings: Homo sapiens; procedure, shortened: as §2
[18] = tested on: O=C(c1cccc(Cl)c1)n1nnc2cc(Cl)c(Cl)cc21; assay: as §3; settings: Homo sapiens; procedure, shortened: as §2
[19] = tested on: CCCCOc1ccc(C(=O)n2nnc3ccccc32)cc1; assay: (§4) Non-competitive inhibition of alpha-glucosidase (unknown origin) assessed as substrate Vmax using p-nitrophenyl-R-D-maltoside as substrate incubated for 30 mins at 1 min interval by ELISA-based Lineweaver-burk plot analysis; assay type: protein assay; settings: Homo sapiens
[20] = tested on: COc1ccc(C(=O)Cn2nnc3cc(C)c(C)cc32)cc1; assay: as §4; assay type: protein assay; settings: Homo sapiens
[21] = tested on: Cc1cc(C(=O)n2nnc3ccccc32)cc(C)c1C; assay: as §4; assay type: protein assay; settings: Homo sapiens
[22] = tested on: Cc1cc2nnn(C(=O)c3ccccc3)c2cc1C; assay: as §4; assay type: protein assay; settings: Homo sapiens
[23] = tested on: Cc1ccc(C(=O)n2nnc3cc(Cl)c(Cl)cc32)cc1C; assay: as §4; assay type: protein assay; settings: Homo sapiens
[24] = tested on: O=C(Cn1nnc2ccccc21)c1cccc([N+](=O)[O-])c1; assay: as §4; assay type: protein assay; settings: Homo sapiens
[25] = tested on: O=C(Cn1nnc2ccccc21)c1ccccc1O; assay: as §4; assay type: protein assay; settings: Homo sapiens
[26] = tested on: O=C(c1ccc(Br)cc1)n1nnc2ccccc21; assay: as §4; assay type: protein assay; settings: Homo sapiens
[27] = tested on: O=C(c1cccc(Cl)c1)n1nnc2cc(Cl)c(Cl)cc21; assay: as §4; assay type: protein assay; settings: Homo sapiens
[28] = tested on: CCCCOc1ccc(C(=O)n2nnc3ccccc32)cc1; assay: (§5) Non-competitive inhibition of alpha-glucosidase (unknown origin) assessed as substrate Km using p-nitrophenyl-R-D-maltoside as substrate incubated for 30 mins at 1 min interval by ELISA-based Lineweaver-burk plot analysis; assay type: protein assay; settings: Homo sapiens
[29] = tested on: COc1ccc(C(=O)Cn2nnc3cc(C)c(C)cc32)cc1; assay: as §5; assay type: protein assay; settings: Homo sapiens
[30] = tested on: Cc1cc(C(=O)n2nnc3ccccc32)cc(C)c1C; assay: as §5; assay type: protein assay; settings: Homo sapiens
[31] = tested on: Cc1cc2nnn(C(=O)c3ccccc3)c2cc1C; assay: as §5; assay type: protein assay; settings: Homo sapiens
[32] = tested on: Cc1ccc(C(=O)n2nnc3cc(Cl)c(Cl)cc32)cc1C; assay: as §5; assay type: protein assay; settings: Homo sapiens
[33] = tested on: O=C(Cn1nnc2ccccc21)c1cccc([N+](=O)[O-])c1; assay: as §5; assay type: protein assay; settings: Homo sapiens
[34] = tested on: O=C(Cn1nnc2ccccc21)c1ccccc1O; assay: as §5; assay type: protein assay; settings: Homo sapiens
[35] = tested on: O=C(c1ccc(Br)cc1)n1nnc2ccccc21; assay: as §5; assay type: protein assay; settings: Homo sapiens
[36] = tested on: O=C(c1cccc(Cl)c1)n1nnc2cc(Cl)c(Cl)cc21; assay: as §5; assay type: protein assay; settings: Homo sapiens

Row | Compound | IC50 (Alpha amylase) [µM] | IC50 (Alpha glucosidase) [µM] | other results
1 | Nc1cc(C(=O)n2nnc3ccccc32)ccc1Cl | 4.28 | 4.32 | –
2 | O=C(Cn1nnc2ccccc21)c1cccc(Cl)c1Cl | 3.51 | 3.47 | –
3 | Cc1ccc(C(=O)Cn2nnc3ccccc32)cc1 | 4.56 | 4.78 | –
4 | O=C(Cn1nnc2ccccc21)c1ccc(Cl)c(Cl)c1 | 3.89 | 3.9 | –
5 | Cc1cc2nnn(CC(=O)c3ccc(Cl)c(Cl)c3)c2cc1C | 2 | 2.04 | –
6 | CCCCOc1ccc(C(=O)n2nnc3ccccc32)cc1 | 5.4 | 5.6 | –
7 | O=C(c1ccc(F)c(F)c1Cl)n1nnc2ccccc21 | 5.72 | 5.63 | –
8 | Cc1cc2nnn(C(=O)c3ccccc3)c2cc1C | 3.32 | 3.4 | –
9 | O=C(c1ccccc1)n1nnc2ccccc21 | 5.38 | 5.29 | –
10 | COc1ccccc1C(=O)n1nnc2ccccc21 | 4.77 | 4.79 | –
11 | O=C(c1ccccc1)n1nnc2cc(Cl)c(Cl)cc21 | 3.66 | 3.7 | –
12 | Cc1cccc(C(=O)n2nnc3ccccc32)c1 | 4.3 | 4.42 | –
13 | O=C(c1cccc(Cl)c1)n1nnc2cc(Cl)c(Cl)cc21 | 2.99 | 3 | –
14 | COc1ccc(C(=O)n2nnc3ccccc32)cc1 | 2.98 | 2.99 | –
15 | O=C(c1ccc(Br)cc1)n1nnc2ccccc21 | 3.13 | 3.2 | –
16 | O=C(Cn1nnc2ccccc21)c1ccc(Br)cc1 | 2.76 to 4.35 | 2.79 to 4.41 | –
17 | O=C(Cn1nnc2ccccc21)c1ccc(-c2ccccc2)cc1 | 4.92 | 4.98 | –
18 | Cc1cc(C(=O)n2nnc3ccccc32)ccc1[N+](=O)[O-] | 4.08 | 4.1 | –

Row | Compound | IC50 (Alpha amylase) [µM] | IC50 (Alpha glucosidase) [µM] | other results
19 | COc1ccc(C(=O)Cn2nnc3cc(C)c(C)cc32)cc1 | 2.51 | 2.6 | –
20 | Cc1ccc(C(=O)n2nnc3ccccc32)cc1C | 4.73 | 4.8 | –
21 | Alpha amylase (Homo sapiens) (from UniProt P0DUB6) | – | – | Vmax [1]: 505 µM/min; Vmax [2]: 554 µM/min; Vmax [3]: 593 µM/min; Vmax [4]: 514 µM/min; Vmax [5]: 527 µM/min; Vmax [6]: 512 µM/min; Vmax [7]: 522 µM/min; Vmax [8]: 512 µM/min; Vmax [9]: 514 µM/min; Km [10]: 200 µM; Km [11]: 210 µM; Km [12]: 240 µM; Km [13]: 180 µM; Km [14]: 200 µM; Km [15]: 210 µM; Km [16]: 190 µM; Km [17]: 200 µM; Km [18]: 200 µM
22 | O=C(Cn1nnc2ccccc21)c1ccc(Cl)cc1 | 2.41 | 2.5 | –
23 | O=C(Cn1nnc2ccccc21)c1cccc(Br)c1 | 4.35 | 4.41 | –
24 | O=C(Cn1nnc2ccccc21)c1ccccc1O | 4.9 | 4.87 | –
25 | O=C(c1c(F)cccc1F)n1nnc2ccccc21 | 5 | 5.23 | –
26 | Cc1cc2nnn(CC(=O)c3ccccc3O)c2cc1C | 3.21 | 3.3 | –
27 | COc1ccc(C(=O)Cn2nnc3ccccc32)cc1 | 4.42 | 4.5 | –
28 | Alpha glucosidase (Homo sapiens) (from UniProt O43451+P10253+P14410+Q2M2H8) | – | – | Vmax [19]: 621 µM/min; Vmax [20]: 620 µM/min; Vmax [21]: 612 µM/min; Vmax [22]: 602 µM/min; Vmax [23]: 620 µM/min; Vmax [24]: 618 µM/min; Vmax [25]: 601 µM/min; Vmax [26]: 612 µM/min; Vmax [27]: 620 µM/min; Km [28]: 240 µM; Km [29]: 210 µM; Km [30]: 200 µM; Km [31]: 200 µM; Km [32]: 240 µM; Km [33]: 260 µM; Km [34]: 250 µM; Km [35]: 200 µM; Km [36]: 250 µM
29 | Cc1ccc(C(=O)n2nnc3cc(Cl)c(Cl)cc32)cc1C | 3.66 | 3.82 | –
30 | Cc1cc2nnn(CC(=O)c3ccccc3)c2cc1C | 3.53 | 3.41 | –
31 | Cc1cc2nnn(CC(=O)c3ccc(Cl)cc3)c2cc1C | 2.12 | 2.21 | –
32 | Cc1cc(C(=O)n2nnc3ccccc32)cc(C)c1C | 4.12 | 4.23 | –
33 | O=C(c1ccc(F)cc1)n1nnc2ccccc21 | 2.8 | 2.82 | –
34 | O=C(Cn1nnc2ccccc21)c1cccc([N+](=O)[O-])c1 | 4.02 | 4 | –
35 | O=C(c1ccc([N+](=O)[O-])cc1)n1nnc2ccccc21 | 2.92 | 2.97 | –
36 | O=C(Cn1nnc2ccccc21)c1ccccc1 | 4.89 | 4.91 | –
